In ChEMBL document CHEMBL5724801, “EUbOPEN Chemogenomics Library - Multiplex” (2024):
Several values for one entry are separate records, joined by “and”; a condition that tells them apart may be missing. Identical values can stand only once.

Test system: U2OS
Test: Multiplex assay against U2OS
Assay type: toxicity, cell-based
Conditions: human
How it was run: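 Hoechst33342, BioTracker Green Microtubule Cytoskeleton Dye, MitoTracker Red and Annexin V Alexa Fluor 680 were added to live cells at seeding, and imaging on a CQ1 microscope at 37°C and 5% CO2 followed compound addition. Gating by CellPathfinder machine learning separated cells into Hoechst high-intensity objects or normal cells, then normal cells into healthy, pyknosed or fragmented nuclei, then pyknosed cells into mitotic or apoptotic. Per cents of healthy-nucleus cells are reported for the tubulin, mitochondrial-mass and membrane-permeability phenotypes.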

[1] = 12 h, 1 µM, compound concentration 1 uM
[2] = 12 h, 10 µM, compound concentration 10 uM
[3] = 24 h, 1 µM, compound concentration 1 uM
[4] = 24 h, 10 µM, compound concentration 10 uM
[5] = 48 h, 1 µM, compound concentration 1 uM
[6] = 48 h, 10 µM, compound concentration 10 uM

## COc1ccc(CC(=O)NC(N/C(=N/C#N)Nc2cccc3ncccc23)C(C)(C)C)cc1OC (stereo not drawn)
[1]
  Population Apoptotic (%): 40.91% and 47.06%
  Population Fragmented Nuclei (%): 2.4% and 0.62%
  Population Healthy Nuclei (%): 91.73% and 88.89%
  Population Hoechst High Intensity Objects (%): 0%
  Population Membrane Permeable-Phenotype (%): 1.16% and 5.56%
  Population Mitochondria Different-Phenotype (%): 0.87% and 4.86%
  Population Mitotic Cells (%): 59.09% and 52.94%
  Population Normal (%): 100%
  Population Pyknosed Nuclei (%): 5.87% and 10.49%
  Population Tubulin-Different-Phenotype (%): 0.87% and 0.69%
  Total Cell Count: 375 and 162
[2]
  Population Apoptotic (%): 51.35% and 40%
  Population Fragmented Nuclei (%): 1.67% and 2.27%
  Population Healthy Nuclei (%): 88.02% and 82.58%
  Population Hoechst High Intensity Objects (%): 0%
  Population Membrane Permeable-Phenotype (%): 1.27% and 3.67%
  Population Mitochondria Different-Phenotype (%): 0.63% and 8.26%
  Population Mitotic Cells (%): 48.65% and 60%
  Population Normal (%): 100%
  Population Pyknosed Nuclei (%): 10.31% and 15.15%
  Population Tubulin-Different-Phenotype (%): 1.58% and 0.92%
  Total Cell Count: 359 and 132
[3]
  Population Apoptotic (%): 33.33% and 61.54%
  Population Fragmented Nuclei (%): 1.96% and 2.31%
  Population Healthy Nuclei (%): 85.66% and 85.65%
  Population Hoechst High Intensity Objects (%): 0%
  Population Membrane Permeable-Phenotype (%): 1.15% and 3.78%
  Population Mitochondria Different-Phenotype (%): 0.46% and 6.49%
  Population Mitotic Cells (%): 66.67% and 38.46%
  Population Normal (%): 100%
  Population Pyknosed Nuclei (%): 12.38% and 12.04%
  Population Tubulin-Different-Phenotype (%): 0.92% and 0%
  Total Cell Count: 509 and 216
[4]
  Population Apoptotic (%): 35.56% and 50%
  Population Fragmented Nuclei (%): 1.44% and 1.79%
  Population Healthy Nuclei (%): 89.32% and 87.5%
  Population Hoechst High Intensity Objects (%): 0%
  Population Membrane Permeable-Phenotype (%): 1.61% and 2.04%
  Population Mitochondria Different-Phenotype (%): 0.46% and 4.08%
  Population Mitotic Cells (%): 64.44% and 50%
  Population Normal (%): 100%
  Population Pyknosed Nuclei (%): 9.24% and 10.71%
  Population Tubulin-Different-Phenotype (%): 2.07% and 0.68%
  Total Cell Count: 487 and 168
[5]
  Population Apoptotic (%): 60.47% and 47.73%
  Population Fragmented Nuclei (%): 1.92% and 2.62%
  Population Healthy Nuclei (%): 88.91% and 85.86%
  Population Hoechst High Intensity Objects (%): 0%
  Population Membrane Permeable-Phenotype (%): 0.36% and 2.13%
  Population Mitochondria Different-Phenotype (%): 0.36% and 2.74%
  Population Mitotic Cells (%): 39.53% and 52.27%
  Population Normal (%): 100%
  Population Pyknosed Nuclei (%): 9.17% and 11.52%
  Population Tubulin-Different-Phenotype (%): 0.96% and 0.61%
  Total Cell Count: 938 and 382
[6]
  Population Apoptotic (%): 53.62% and 57.5%
  Population Fragmented Nuclei (%): 3.32% and 2.81%
  Population Healthy Nuclei (%): 89.53% and 83.16%
  Population Hoechst High Intensity Objects (%): 0%
  Population Membrane Permeable-Phenotype (%): 0.93% and 3.38%
  Population Mitochondria Different-Phenotype (%): 0.35% and 2.53%
  Population Mitotic Cells (%): 46.38% and 42.5%
  Population Normal (%): 100%
  Population Pyknosed Nuclei (%): 7.15% and 14.04%
  Population Tubulin-Different-Phenotype (%): 1.62% and 0.84%

## Cc1ccc(OCC(O)C(C)NC(C)C)c2c1CCC2.Cl (stereo not drawn)
[1]
  Population Apoptotic (%): 63% and 90%
  Population Fragmented Nuclei (%): 19% and 11%
  Population Healthy Nuclei (%): 66% and 79%
  Population Hoechst High Intensity Objects (%): 2% and 1%
  Population Membrane Permeable-Phenotype (%): 8% and 7%
  Population Mitochondria Different-Phenotype (%): 3% and 2%
  Population Normal (%): 97% and 98%
  Population Pyknosed Nuclei (%): 13% and 8%
  Population Tubulin-Different-Phenotype (%): 4% and 2%
  Total Cell Count: 222 and 129
[2]
  Population Apoptotic (%): 61% and 80%
  Population Fragmented Nuclei (%): 30% and 11%
  Population Healthy Nuclei (%): 52% and 81%
  Population Hoechst High Intensity Objects (%): 5% and 0%
  Population Membrane Permeable-Phenotype (%): 14% and 9%
  Population Mitochondria Different-Phenotype (%): 17% and 22%
  Population Mitotic Cells (%): 38% and 20%
  Population Normal (%): 94% and 99%
  Population Pyknosed Nuclei (%): 16% and 7%
  Population Tubulin-Different-Phenotype (%): 8% and 9%
  Total Cell Count: 215 and 137
[3]
  Population Apoptotic (%): 88% and 93%
  Population Fragmented Nuclei (%): 14% and 15%
  Population Healthy Nuclei (%): 75% and 73%
  Population Hoechst High Intensity Objects (%): 0% and 1%
  Population Membrane Permeable-Phenotype (%): 5% and 3%
  Population Mitochondria Different-Phenotype (%): 3% and 5%
  Population Mitotic Cells (%): 11% and 6%
  Population Normal (%): 100% and 98%
  Population Pyknosed Nuclei (%): 10%
  Population Tubulin-Different-Phenotype (%): 4% and 0%
  Total Cell Count: 255 and 155
[4]
  Population Apoptotic (%): 82% and 92%
  Population Fragmented Nuclei (%): 26% and 14%
  Population Healthy Nuclei (%): 56% and 77%
  Population Hoechst High Intensity Objects (%): 3% and 2%
  Population Membrane Permeable-Phenotype (%): 10% and 12%
  Population Mitochondria Different-Phenotype (%): 17% and 11%
  Population Mitotic Cells (%): 17% and 7%
  Population Normal (%): 96% and 97%
  Population Pyknosed Nuclei (%): 17% and 8%
  Population Tubulin-Different-Phenotype (%): 4% and 6%
  Total Cell Count: 230 and 172
[5]
  Population Apoptotic (%): 88% and 80%
  Population Fragmented Nuclei (%): 14% and 20%
  Population Healthy Nuclei (%): 73% and 69%
  Population Hoechst High Intensity Objects (%): 0% and 2%
  Population Membrane Permeable-Phenotype (%): 6% and 5%
  Population Mitochondria Different-Phenotype (%): 4% and 3%
  Population Mitotic Cells (%): 11% and 20%
  Population Normal (%): 99% and 97%
  Population Pyknosed Nuclei (%): 12% and 10%
  Population Tubulin-Different-Phenotype (%): 3% and 2%
  Total Cell Count: 377 and 202
[6]
  Population Apoptotic (%): 82% and 77%
  Population Fragmented Nuclei (%): 23% and 15%
  Population Healthy Nuclei (%): 63% and 73%
  Population Hoechst High Intensity Objects (%): 4% and 0%
  Population Membrane Permeable-Phenotype (%): 12% and 7%
  Population Mitochondria Different-Phenotype (%): 12% and 4%
  Population Mitotic Cells (%): 17% and 22%
  Population Normal (%): 95% and 99%
  Population Pyknosed Nuclei (%): 13% and 11%
  Population Tubulin-Different-Phenotype (%): 6% and 3%
  Total Cell Count: 306 and 246

## Cc1ccc(-c2c(C(=O)CF)n(CCCO)c3ncnc(N)c23)cc1
[1]
  Population Apoptotic (%): 36.11% and 57.14%
  Population Fragmented Nuclei (%): 2.07% and 1.92%
  Population Healthy Nuclei (%): 88.63% and 84.62%
  Population Hoechst High Intensity Objects (%): 0%
  Population Membrane Permeable-Phenotype (%): 0.29% and 2.27%
  Population Mitochondria Different-Phenotype (%): 0% and 2.27%
  Population Mitotic Cells (%): 63.89% and 42.86%
  Population Normal (%): 100%
  Population Pyknosed Nuclei (%): 9.3% and 13.46%
  Population Tubulin-Different-Phenotype (%): 0.29% and 0%
[2]
  Population Apoptotic (%): 50% and 52.94%
  Population Fragmented Nuclei (%): 1.91% and 5.78%
  Population Healthy Nuclei (%): 88.83% and 84.39%
  Population Hoechst High Intensity Objects (%): 0%
  Population Membrane Permeable-Phenotype (%): 0.61% and 4.11%
  Population Mitochondria Different-Phenotype (%): 0% and 3.42%
  Population Mitotic Cells (%): 50% and 47.06%
  Population Normal (%): 100%
  Population Pyknosed Nuclei (%): 9.26% and 9.83%
  Population Tubulin-Different-Phenotype (%): 0.61% and 0%
  Total Cell Count: 367 and 173
[3]
  Population Apoptotic (%): 47.37% and 40%
  Population Fragmented Nuclei (%): 1.55% and 4.48%
  Population Healthy Nuclei (%): 91.09% and 84.33%
  Population Hoechst High Intensity Objects (%): 0%
  Population Membrane Permeable-Phenotype (%): 0.43% and 3.54%
  Population Mitochondria Different-Phenotype (%): 0% and 2.65%
  Population Mitotic Cells (%): 52.63% and 60%
  Population Normal (%): 100%
  Population Pyknosed Nuclei (%): 7.36% and 11.19%
  Population Tubulin-Different-Phenotype (%): 0.21% and 0.88%
[4]
  Population Apoptotic (%): 54.05% and 43.48%
  Population Fragmented Nuclei (%): 2.71% and 3.7%
  Population Healthy Nuclei (%): 89.58% and 86.83%
  Population Hoechst High Intensity Objects (%): 0%
  Population Membrane Permeable-Phenotype (%): 0.93% and 5.21%
  Population Mitochondria Different-Phenotype (%): 0% and 4.27%
  Population Mitotic Cells (%): 45.95% and 56.52%
  Population Normal (%): 100%
  Population Pyknosed Nuclei (%): 7.71% and 9.47%
  Population Tubulin-Different-Phenotype (%): 1.4% and 0.47%
  Total Cell Count: 480 and 243
[5]
  Population Apoptotic (%): 33.82% and 20%
  Population Fragmented Nuclei (%): 3.18% and 5%
  Population Healthy Nuclei (%): 89.85% and 81.36%
  Population Hoechst High Intensity Objects (%): 0%
  Population Membrane Permeable-Phenotype (%): 1.26% and 1.12%
  Population Mitochondria Different-Phenotype (%): 0% and 2.23%
  Population Mitotic Cells (%): 66.18% and 80%
  Population Normal (%): 100%
  Population Pyknosed Nuclei (%): 6.97% and 13.64%
  Population Tubulin-Different-Phenotype (%): 0.34% and 0.56%
[6]
  Population Apoptotic (%): 49.33% and 48.98%
  Population Fragmented Nuclei (%): 2.94% and 2.66%
  Population Healthy Nuclei (%): 89.18% and 85.47%
  Population Hoechst High Intensity Objects (%): 0%
  Population Membrane Permeable-Phenotype (%): 0.94% and 1.13%
  Population Mitochondria Different-Phenotype (%): 0% and 1.42%
  Population Mitotic Cells (%): 50.67% and 51.02%
  Population Normal (%): 100%
  Population Pyknosed Nuclei (%): 7.88% and 11.86%
  Population Tubulin-Different-Phenotype (%): 1.06% and 0.57%
  Total Cell Count: 952 and 413
